Experimental data taken from ChEMBL document CHEMBL1148102, “New chlorinated diphenyl ethers from an Aspergillus species” (J Nat Prod, 2002).
Converted amounts (≈) assume the structure as drawn. The source made the active and inactive calls. The rule behind the calls is not given here.

How the values were obtained:
[1] = target: T1, Endothelin-1 receptor (Rattus norvegicus, UniProt P26684); test: Displacement of endothelin-1 from ETA receptor in rat A10 cells; format: cell-based
T1 sequence (P26684 whole entry): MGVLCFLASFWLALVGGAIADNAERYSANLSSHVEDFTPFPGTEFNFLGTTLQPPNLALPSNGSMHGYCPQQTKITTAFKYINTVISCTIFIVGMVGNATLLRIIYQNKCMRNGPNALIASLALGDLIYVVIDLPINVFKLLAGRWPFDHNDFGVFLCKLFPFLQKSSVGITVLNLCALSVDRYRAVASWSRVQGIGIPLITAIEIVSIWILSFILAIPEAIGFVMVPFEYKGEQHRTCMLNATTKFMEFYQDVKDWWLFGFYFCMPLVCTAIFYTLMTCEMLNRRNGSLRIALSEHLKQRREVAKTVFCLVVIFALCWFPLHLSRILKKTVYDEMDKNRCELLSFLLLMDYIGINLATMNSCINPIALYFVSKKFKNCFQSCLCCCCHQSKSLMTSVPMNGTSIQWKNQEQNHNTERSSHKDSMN

[2] = system: Escherichia coli; test: Antimicrobial activity against Escherichia coli at <200 ppm; format: functional, organism-based
[3] = system: Gaeumannomyces tritici; test: Antimicrobial activity against Gaeumannomyces graminis var. tritici at <200 ppm; format: functional, organism-based
In short: (§1)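 Antifungal test by the dialysis membrane overlay technique against the phytopathogenic fungus. Compounds were assessed at concentrations below 200 ppm.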

[4] = system: Rhizoctonia solani; test: Antimicrobial activity against Rhizoctonia solani at <200 ppm; format: functional, organism-based; in short: as §1
[5] = system: Caenorhabditis elegans; test: Antinematodal activity against Caenorhabditis elegans after 16 to 24 hrs; format: functional
In short: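 Model nematode C. elegans exposed to compounds in a bioassay. Lethality was scored over 16-24 h and reported as the concentration in ppm lethal to 90% (LD90) or 50% (LD50) of worms.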

Compound | IC50 [1] [µM] | Activity [2] | Activity [3] | Activity [4] | LD90 [5] [ppm] | LC50 ([5]; Caenorhabditis elegans, read-out: LD50 (the source's name)) [µg/mL]
COC(=O)c1cc(O)cc(OC)c1Oc1cc(C)cc(O)c1C(=O)O [ASTERRIC ACID] | 10 | inactive | inactive | inactive | 50 | 
COC(=O)c1cc(O)cc(OC)c1Oc1cc(C)cc(O)c1C(=O)OC [METHYL ASTERRATE] |  | inactive | inactive | inactive | 75 | 
COC(=O)c1cc(O)cc(OC)c1Oc1cc(C)c(Cl)c(O)c1C(=O)OC [METHYL CHLOROASTERRATE] |  | inactive | inactive | inactive |  | 100 (≈ 252 µM)
COC(=O)c1cc(O)cc(OC)c1Oc1c(Cl)c(C)c(Cl)c(O)c1C(=O)OC [METYL DICHLOROASTERRATE] |  | inactive | inactive | inactive | 75 | 
COC(=O)c1cc(O)cc(OC)c1C(=O)c1c(O)cc(C)cc1O [SULOCHRIN] |  | inactive | inactive | inactive | 50 | 
